Assays:
[1] = Antiproliferative activity against human HCT116 cells assessed as reduction in cell viability after 72 hrs by ATPlite assay; type: functional, cell-based; details: HCT-116, 72 h
How it was run: (§1)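 IC50 determined in human cancer cell lines (HCT-116, A-375 melanoma, HL-60, A-549). Camptothecin and etoposide served as reference compounds.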

[2] = Antiproliferative activity against human HCT116 cells assessed as reduction in cell viability at 20 uM after 72 hrs by ATPlite assay; type: functional; details: HCT-116, 72 h, read-out: GI
How it was run: (§2)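 HCT-116 human colon cancer cells exposed to compound for 72 h at 20, 10 or 1 μM. Growth inhibition is expressed as percentage relative to nontreated cells.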

[3] = Antiproliferative activity against human HCT116 cells assessed as reduction in cell viability at 10 uM after 72 hrs by ATPlite assay; type: functional; details: HCT-116, 72 h, read-out: GI; how it was run: as §2
[4] = Antiproliferative activity against human HCT116 cells assessed as reduction in cell viability at 1 uM after 72 hrs by ATPlite assay; type: functional; details: HCT-116, 72 h, read-out: GI; how it was run: as §2
[5] = system: A-375; assay: Antiproliferative activity against human A375 cells assessed as reduction in cell viability after 72 hrs by ATPlite assay; type: functional, cell-based; details: A-375, 72 h; how it was run: as §1
[6] = system: A549; assay: Antiproliferative activity against human A549 cells assessed as reduction in cell viability after 72 hrs by ATPlite assay; type: functional, cell-based; details: A549, 72 h
How it was run: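 IC50 values were determined on a panel of four human cancer lines (HCT-116, A-549, HL-60, A-375), with camptothecin and etoposide as reference compounds.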

[7] = Antiproliferative activity against human HL60 cells assessed as reduction in cell viability after 72 hrs by ATPlite assay; type: functional, cell-based; details: HL-60, 72 h; how it was run: as §1
[8] = system: Plasma; assay: Metabolic stability in rat plasma at 5 uM after 2 hrs by ZQ-LC-MS analysis; type: ADME, cell-free
How it was run: (§3)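 Compounds were incubated in rat, mouse and human plasma for 120 min at 37 °C. The result is reported as the percentage of parent compound remaining.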

[9] = system: Plasma; assay: Metabolic stability in mouse plasma at 5 uM after 2 hrs by ZQ-LC-MS analysis; type: ADME, cell-free; how it was run: as §3
[10] = system: Plasma; assay: Metabolic stability in human plasma at 5 uM after 2 hrs by ZQ-LC-MS analysis; type: ADME, cell-free; how it was run: as §3
[11] = system: Liver microsome; assay: Metabolic stability in rat liver microsomes at 2 uM after 1 hr by ZQ-LC-MS analysis; type: ADME
[12] = Metabolic stability in mouse liver microsomes at 2 uM after 1 hr by ZQ-LC-MS analysis; type: ADME
[13] = system: Liver microsome; assay: Metabolic stability in human liver microsomes at 2 uM after 1 hr by ZQ-LC-MS analysis; type: ADME

## CN(C)c1ccc(C#CC2=C[C@@H]3C[C@@]4(OC(=O)C=C24)[C@H]2CCCCN32)cc1
[1]
  IC50: 420 nM
[2]
  inhibition of growth at 20 µM: 100%
[3]
  inhibition of growth at 10 µM: 100%
[4]
  inhibition of growth at 1 µM: 99.7%
[5]
  IC50: 170 nM
[6]
  IC50: 600 nM
[7]
  IC50: 420 nM
[8]
  Stability: Unstable
[9]
  Stability: Unstable
[10]
  Stability: Unstable
[11]
  Stability: Unstable
[12]
  Stability: Unstable
[13]
  Stability: Unstable

## CN(C)c1ccc(C2=C[C@@H]3C[C@@]4(OC(=O)C=C24)[C@H]2CCCCN32)cc1
[2]
  inhibition of growth at 20 µM: 19.3%
[3]
  inhibition of growth at 10 µM: 5.6%
[4]
  inhibition of growth at 1 µM: -1.4%
[8]
  Stability: Stable
[9]
  Stability: Stable
[10]
  Stability: Stable
[11]
  Stability: Unstable
[12]
  Stability: Unstable
[13]
  Stability: Unstable

## O=C1C=C2C(C#CCCCCl)=C[C@@H]3C[C@@]2(O1)[C@H]1CCCCN31
[2]
  inhibition of growth at 20 µM: 99.2%
[3]
  inhibition of growth at 10 µM: 97.8%
[4]
  inhibition of growth at 1 µM: 6.1%
[11]
  Stability: Unstable
[12]
  Stability: Unstable
[13]
  Stability: Unstable

## COc1ccc(C#CC2=C[C@@H]3C[C@@]4(OC(=O)C=C24)[C@H]2CCCCN32)cc1
[1]
  IC50: 340 nM
[2]
  inhibition of growth at 20 µM: 100%
[3]
  inhibition of growth at 10 µM: 100%
[4]
  inhibition of growth at 1 µM: 98.3%
[5]
  IC50: 60 nM
[6]
  IC50: 290 nM
[7]
  IC50: 660 nM
[8]
  Stability: Unstable
[9]
  Stability: Unstable
[10]
  Stability: Unstable

## O=C1C=C2C(C#Cc3ccccc3)=C[C@@H]3C[C@@]2(O1)[C@H]1CCCCN31
[2]
  inhibition of growth at 20 µM: 100%
[3]
  inhibition of growth at 10 µM: 100%
[4]
  inhibition of growth at 1 µM: 91.9%
[8]
  Stability: Unstable
[9]
  Stability: Unstable
[10]
  Stability: Unstable
[11]
  Stability: Unstable
[12]
  Stability: Unstable
[13]
  Stability: Unstable

## O=C1C=C2C=C[C@@H]3C[C@@]2(O1)[C@H]1CCCCN31 [SECURININE]
[1]
  IC50: > 10000 nM
[2]
  inhibition of growth at 20 µM: 90.7%
[3]
  inhibition of growth at 10 µM: 50.6%
[4]
  inhibition of growth at 1 µM: 7.6%
[6]
  IC50: > 10000 nM
[7]
  IC50: > 10000 nM
[8]
  Stability: Stable
[9]
  Stability: Stable
[10]
  Stability: Stable
[11]
  Stability: Unstable
[12]
  Stability: Unstable
[13]
  Stability: Stable
